ChEMBL document CHEMBL1157314, “Antibacterial, partially acetylated oligorhamnosides from Cleistopholis patens” (2006)

Key:
Type in all cases: functional
Bacillus sp. [1] = assay: Antibacterial activity against erythromycin-resistant Bacillus sp. 32-2406A isolate after 24 hrs by broth microdilution method; conditions: Bacillus sp. (in: firmicutes)
How it was run: (§1)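 Broth microdilution following NCCLS M7-A6 (2003), with inoculum at the recommended densities. Isolates were placed into panel wells with an autoinoculator and grown in cation-adjusted Mueller-Hinton broth at 35°C in ambient air for overnight to 24 h. Panels were read by eye, and the MIC was taken as no visible growth.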

Enterococcus faecalis [2] = assay: Antibacterial activity against vancomycin-resistant Enterococcus faecalis 82-876D with vanB phenotype isolate after 24 hrs by broth microdilution method; how it was run: as §1
Streptococcus mitis = assay: Antibacterial activity against penicillin-resistant Streptococcus mitis 61-2900C isolate after 24 hrs by broth microdilution method; how it was run: as §1
Streptococcus [3] = assay: Antibacterial activity against levofloxacin-resistant beta-haemolytic sStreptococcus 19-756A isolate after 24 hrs by broth microdilution method; how it was run: as §1
Bacillus sp. [4] = assay: Antibacterial activity against tetracycline-resistant Bacillus sp. 107-1461D isolate after 24 hrs by broth microdilution method; conditions: Bacillus sp. (in: firmicutes); how it was run: as §1
Staphylococcus [5] = assay: Antibacterial activity against mupirocin-resistant coagulase negative Staphylococcus 63-18A isolate after 24 hrs by broth microdilution method; how it was run: as §1
Streptococcus [6] = assay: Antibacterial activity against levafloxacin-resistant viridans group Streptococcus 107-6380A isolate after 24 hrs by broth microdilution method; how it was run: as §1
Staphylococcus [7] = assay: Antibacterial activity against coagulase negative linezolid-resistant Staphylococcus 82-1645A isolate after 24 hrs by broth microdilution method; how it was run: as §1
Corynebacterium jeikeium = assay: Antibacterial activity against Corynebacterium jeikeium 15-196A isolate after 24 hrs by broth microdilution method
How it was run: (§2)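 Broth microdilution following NCCLS M7-A6 (2003) inocula; isolates transferred aseptically into panel wells with an autoinoculator; cation-adjusted Mueller-Hinton broth; incubated overnight to 24 h at 35°C in ambient air; panels read by eye, MIC taken as lowest concentration with no visible growth.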

Enterococcus faecalis [8] = assay: Antibacterial activity against vancomycin-resistant Enterococcus faecalis 48-22D isolate with vanA phenotype after 24 hrs by broth microdilution method; how it was run: as §1
Streptococcus pneumoniae [9] = assay: Antibacterial activity against penicillin-resistant Streptococcus pneumoniae 33-50B isolate after 24 hrs by broth microdilution method; how it was run: as §1
Streptococcus [10] = assay: Antibacterial activity against erythromycin-resistant and clindamycin-susceptible beta-haemolytic sStreptococcus 109-820D isolate after 24 hrs by broth microdilution method; how it was run: as §1
Bacillus sp. [11] = assay: Antibacterial activity against trimethoprim/sulfamethaxazole-resistant Bacillus sp. 67-1057A isolate after 24 hrs by broth microdilution method; conditions: Bacillus sp. (in: firmicutes); how it was run: as §1
[12] = system: Staphylococcus haemolyticus; assay: Antibacterial activity against oxacillin-resistant Staphylococcus haemolyticus 107-1240C isolate after 24 hrs by broth microdilution method; how it was run: as §1
Streptococcus pneumoniae [13] = assay: Antibacterial activity against penicillin-intermediate resistant Streptococcus pneumoniae ATCC 49619 after 24 hrs by broth microdilution method; conditions: ATCC 49619, 24 h; how it was run: as §1
Escherichia coli = assay: Antibacterial activity against sEscherichia coli ATCC 25922 after 24 hrs by broth microdilution method; conditions: ATCC 25922, 24 h; how it was run: as §2
Streptococcus [14] = assay: Antibacterial activity against mupirocin-resistant viridans group sStreptococcus 32-2395A isolate after 24 hrs by broth microdilution method; how it was run: as §1
Enterococcus faecalis [15] = assay: Antibacterial activity against linezolid-resistant Enterococcus faecalis 15-5341 isolate after 24 hrs by broth microdilution method; how it was run: as §1
Streptococcus [16] = assay: Antibacterial activity against erythromycin and clindamycin-resistant beta-haemolytic sStreptococcus 91-526D isolate after 24 hrs by broth microdilution method; how it was run: as §1
Streptococcus pneumoniae [17] = assay: Antibacterial activity against erythromycin-resistant and clindamycin-susceptible Streptococcus pneumoniae 35-405B isolate after 24 hrs by broth microdilution method; how it was run: as §1
Streptococcus [18] = assay: Antibacterial activity against linezolid-resistant viridans group Streptococcus 27-2832A isolate after 24 hrs by broth microdilution method; how it was run: as §1
Streptococcus pneumoniae [19] = assay: Antibacterial activity against erythromycin and clindamycin-resistant Streptococcus pneumoniae 4-38B isolate after 24 hrs by broth microdilution method; how it was run: as §1
Pseudomonas aeruginosa = assay: Antibacterial activity against sPseudomonas aeruginosa ATCC 27853 after 24 hrs by broth microdilution method; conditions: ATCC 27853, 24 h; how it was run: as §2
Streptococcus pneumoniae [20] = assay: Antibacterial activity against levofloxacin-resistant Streptococcus pneumoniae 2-2784A isolate after 24 hrs by broth microdilution method; how it was run: as §1
Enterococcus faecalis [21] = assay: Antibacterial activity against ampicillin and vancomycin-susceptible Enterococcus faecalis ATCC 29212 after 24 hrs by broth microdilution method; conditions: ATCC 29212, 24 h; how it was run: as §1
Enterococcus faecalis [22] = assay: Antibacterial activity against gentamycin and streptomycin-resistant Enterococcus faecalis 39-11D isolate after 24 hrs by broth microdilution method; how it was run: as §1
Streptococcus pyogenes = assay: Antibacterial activity against erythromycin-resistant Streptococcus pyogenes 91-8747 isolate after 24 hrs by broth microdilution method; how it was run: as §1
Streptococcus pneumoniae [23] = assay: Antibacterial activity against multidrug resistant Streptococcus pneumoniae 68-2307B isolate after 24 hrs by broth microdilution method; how it was run: as §1
Staphylococcus [24] = assay: Antibacterial activity against quinupristin/dalfopristin-resistant coagulase negative Staphylococcus 90-10840A isolate after 24 hrs by broth microdilution method; how it was run: as §1
Streptococcus [25] = assay: Antibacterial activity against multidrug-resistant viridans group Streptococcus 58-1602D isolate after 24 hrs by broth microdilution method; how it was run: as §1
Enterococcus faecium [26] = assay: Antibacterial activity against linezolid-resistant Enterococcus faecium 11-4103A isolate after 24 hrs by broth microdilution method; how it was run: as §1
Staphylococcus aureus [27] = assay: Antibacterial activity against methicillin-resistant Staphylococcus aureus 78-13607A after 24 hrs by broth microdilution method; how it was run: as §1
Enterococcus faecium [28] = assay: Antibacterial activity against vancomycin-resistant Enterococcus faecium 103-1232D isolate with vanB phenotype after 24 hrs by broth microdilution method; how it was run: as §1
Staphylococcus aureus [29] = assay: Antibacterial activity against mupirocin-resistant Staphylococcus aureus 4-90A isolate after 24 hrs by broth microdilution method; how it was run: as §1
Corynebacterium sp. [30] = assay: Antibacterial activity against rifampin-resistant Corynebacterium sp. 58-9161A isolate after 24 hrs by broth microdilution method; how it was run: as §1
Bacillus cereus = assay: Antibacterial activity against Bacillus cereus 24-59A isolate after 24 hrs by broth microdilution method
[31] = system: Staphylococcus epidermidis; assay: Antibacterial activity against oxacillin-susceptible Staphylococcus epidermidis isolate 12-1788A isolate after 24 hrs by broth microdilution method
Corynebacterium sp. [32] = assay: Antibacterial activity against streptomycin-resistant Corynebacterium sp. 61-5454A isolate after 24 hrs by broth microdilution method; how it was run: as §1
Corynebacterium sp. [33] = assay: Antibacterial activity against doxycyclin-resistant Corynebacterium sp. 105-1513C isolate after 24 hrs by broth microdilution method; how it was run: as §1
Staphylococcus aureus [34] = assay: Antibacterial activity against oxacillin-susceptible Staphylococcus aureus ATCC 29213 after 24 hrs by broth microdilution method; conditions: ATCC 29213, 24 h; how it was run: as §1
Staphylococcus aureus [35] = assay: Antibacterial activity against oxacillin-resistant Staphylococcus aureus ATCC 33591 after 24 hrs by broth microdilution method; conditions: ATCC 33591, 24 h; how it was run: as §1
Enterococcus faecium [36] = assay: Antibacterial activity against ampicillin and vancomycin-resistant Enterococcus faecium 24-45A isolate after 24 hrs by broth microdilution method; how it was run: as §1
Enterococcus faecium [37] = assay: Antibacterial activity against quinupristin/dalfopristin-resistant Enterococcus faecium 65-1208A isolate after 24 hrs by broth microdilution method; how it was run: as §1
Enterococcus faecium [38] = assay: Antibacterial activity against vancomycin-resistant Enterococcus faecium 15-206A isolate with vanA phenotype after 24 hrs by broth microdilution method; how it was run: as §1
Staphylococcus aureus [39] = assay: Antibacterial activity against linezolid-resistant Staphylococcus aureus 106-12591A isolate after 24 hrs by broth microdilution method; how it was run: as §1
Staphylococcus aureus [40] = assay: Antibacterial activity against methicillin-resistant Staphylococcus aureus ATCC 33591 after 24 hrs by broth microdilution method; conditions: ATCC 33591, 24 h; how it was run: as §1
Staphylococcus aureus [41] = assay: Antibacterial activity against quinupristin/dalfopristin-resistant Staphylococcus aureus 300-12053A isolate after 24 hrs by broth microdilution method; how it was run: as §1

Measured: MIC

CN[C@H](CC(C)C)C(=O)N[C@H]1C(=O)N[C@@H](CC(N)=O)C(=O)N[C@H]2C(=O)N[C@H]3C(=O)N[C@H](C(=O)N[C@H](C(=O)O)c4cc(O)cc(O)c4-c4cc3ccc4O)[C@H](O)c3ccc(c(Cl)c3)Oc3cc2cc(c3O[C@@H]2O[C@H](CO)[C@@H](O)[C@H](O)[C@H]2O[C@H]2C[C@](C)(N)[C@H](O)[C@H](C)O2)Oc2ccc(cc2Cl)[C@H]1O [VANCOMYCIN]
1 µg/mL: Streptococcus mitis | Corynebacterium jeikeium | Streptococcus pneumoniae [9] | [12] | Streptococcus pneumoniae [13] | Escherichia coli | Pseudomonas aeruginosa | Enterococcus faecalis [21] | Streptococcus pyogenes
not listed: Enterococcus faecium [26] | Staphylococcus aureus [27] | Enterococcus faecium [28] | Staphylococcus aureus [29] | Corynebacterium sp. [30] | Bacillus cereus | [31] | Corynebacterium sp. [32] | Corynebacterium sp. [33] | Staphylococcus aureus [34] | Staphylococcus aureus [35] | Enterococcus faecium [36] | Enterococcus faecium [37] | Enterococcus faecium [38] | Staphylococcus aureus [39] | Staphylococcus aureus [40] | Staphylococcus aureus [41]
0.5 µg/mL: all other assays above

CCCCCCCCCCCCO[C@@H]1O[C@@H](C)[C@H](O[C@@H]2O[C@@H](C)[C@H](OC(C)=O)[C@@H](O[C@@H]3O[C@@H](C)[C@H](OC(C)=O)[C@@H](O[C@@H]4O[C@@H](C)[C@H](OC(C)=O)[C@@H](O)[C@H]4O)[C@H]3OC(C)=O)[C@H]2O)[C@@H](O)[C@H]1O
0.5 µg/mL: Staphylococcus aureus [40]
1 µg/mL: Staphylococcus aureus [27]
> 2 µg/mL: Staphylococcus aureus [29]
> 32 µg/mL: Staphylococcus [5] | Staphylococcus [7] | Escherichia coli | [31] | Pseudomonas aeruginosa | Staphylococcus [24]
4 µg/mL: Streptococcus mitis | Streptococcus [3] | Streptococcus [6] | Streptococcus pneumoniae [9] | Streptococcus [10] | Streptococcus pneumoniae [13] | Streptococcus [14] | Streptococcus [16] | Streptococcus pneumoniae [17] | Streptococcus [18] | Streptococcus pneumoniae [19] | Staphylococcus aureus [34] | Streptococcus pyogenes | Streptococcus pneumoniae [23] | Streptococcus [25]
16 µg/mL: Corynebacterium sp. [30] | Corynebacterium sp. [32] | Corynebacterium sp. [33]
32 µg/mL: Corynebacterium jeikeium | [12]
not listed: Streptococcus pneumoniae [20]
2 µg/mL: all other assays above

CN(C)[C@@H]1C(O)=C(C(N)=O)C(=O)[C@@]2(O)C(O)=C3C(=O)c4c(O)cccc4[C@@](C)(O)[C@H]3C[C@@H]12 [TETRACYCLINE]
≤ 16 µg/mL: Staphylococcus aureus [27]
> 8 µg/mL: Staphylococcus aureus [40]
